{"source": "paper PMC11247636", "about": "(ACS Medicinal Chemistry Letters, 2024)", "key": {"[1]": {"tested_on": "L-cystine stone formation in Slc3a1-knockout mouse model of cystinuria", "assay": "In vivo efficacy in Slc3a1-knockout mouse model of cystinuria", "set-up": "species or system Slc3a1-knockout male mice", "settings": "150 μmol/kg by gavage daily for 8 weeks"}, "[2]": {"assay": "L-cystine crystallization inhibition assay", "settings": "from EC50 values", "method_in_brief": "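Supersaturated L-cystine (2.9 mM in Millipore water) was incubated with varying test compound concentrations for 72 h at room temperature, then centrifuged. L-cystine remaining in the supernatant was measured. EC50 came from dose–response curves, and relative potency was expressed as a ratio of EC50 values against reference inhibitors.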"}, "[3]": {"assay": "Oral bioavailability and pharmacokinetics in Slc3a1-knockout mice", "assay_type": "in vivo", "settings": "male, mouse, plasma, 150 umol/kg", "method_in_brief": "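Male Slc3a1-knockout mice (4 per route) received a single oral gavage of 150 μmol/kg in normal saline (100 μL) or a tail-vein iv dose of 30 μmol/kg. About 60 μL saphenous blood was drawn pre-dose and at 5, 15, 30 min and 1, 4, 8, 24 h. Plasma was stored at −80 °C. Parent and mixed-disulfide metabolite were quantified by LC-MS/MS against synthetic metabolite standard. F was derived from oral versus iv exposure.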"}}, "data": [{"smiles": "N[C@@H](CSSC[C@H](N)C(=O)N1CCC2(CCCN2)CC1)C(=O)N1CCC2(CCCN2)CC1", "note": "[compound 3, 8-L-cystinyl bis(1,8-diazaspiro[4.5]decane)]", "values": [{"measurement": "Effect on growth", "setting": "[1]", "value": "no adverse effect on growth"}, {"measurement": "Mice with stones in treated group", "setting": "[1]; water group 28 of 51", "value": "1 out of 25"}, {"measurement": "Fold more potent than CDME in inhibiting L-cystine crystallization", "setting": "[2]", "value": "about 120 ×"}, {"measurement": "Fold more potent than LH708 in inhibiting L-cystine crystallization", "setting": "[2]", "value": "about 2 ×"}, {"measurement": "Fold more potent than CDME in inhibiting L-cystine crystallization", "setting": "[2]; listed as LH1753", "value": 120, "unit": "×"}, {"measurement": "Fold more potent than LH708 in inhibiting L-cystine crystallization", "setting": "[2]; listed as LH1753", "value": 2, "unit": "×"}, {"measurement": "CL/F", "setting": "[3]", "value": 133, "unit": "mL/min/kg"}, {"measurement": "Vd/F", "setting": "[3]", "value": 7, "unit": "L/kg"}]}]}
